Source: PubChem BioAssay
The sample as a whole holds a higher share of hits than the screen did.
Fibroblast inh – blocks proliferation of human lung fibroblasts; LL 47 human lung fibroblast viability, ATP luminescence; stronger effect = lower value; viability, % at 10 µM; 1.1% of 85,000 active;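 active = viability at or below 50% in the single dose screen; inactive = viability above 50%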;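 note: compound exposure lasted 72 h before the ATP readout; 100% = median luminescence of untreated cell-only wells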
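Test system: LL 47 human lung fibroblasts; Quantity: 1,150 cells/well; Buffer or medium: IMEM plus 15% FBS; Dosing: tenfold compound dosing solution, DMSO at 0.1%; Timing: overnight cell rest, 72 h compound treatment at 37 °C; Detection: ATP-based CellTiter-Glo luminescent readout; Read-out basis: viability percentage against median untreated-cell control; Controls: cell-only wells, no compound.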
HCT116 bCat-KO – beta-catenin-lacking colon tumor cell growth suppression | HCT116 beta-catenin knockout viability, CellTiter-Glo, 60 h; stronger effect = lower value | AID 818 | viability, % at 10 µM | 1.5% of 140,000 active;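 active = viability at or under a set limit, the compound median less 4 SD, cut at about 6% in these data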;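 note: 0% = Hyamine 1622 control at 20 µM and 100% = untreated cell control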
PTEN del growth – suppresses growth of cells with PTEN deletion | viability, % at 10 µM | AID 827 | 1.2% of 140,000 active | HCT116 PTEN-null viability, CellTiter-Glo, 60 h; stronger effect = lower value;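 active = viability at or below a set limit, 4 SD under the median of all tested compounds, cut at about 3.7% in these data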;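 note: PTEN knockout HCT116 line with beta catenin targeted HCT116 as companion control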
HUVEC prolif 384 – blocks proliferation of human endothelial cells; HUVEC proliferation, CellTiter-Glo luminescence, 72 h; stronger effect = lower value; viability, % at 10 µM (by protocol); 1.1% of 86,000 active;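 active = viability at or below 30%; inactive = viability above 30%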;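 note: 100% = median luminescence of DMSO-only cell control wells on each plate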
H69AR growth 86K – growth inhibitors of human H69AR lung tumor cells; H69AR lung tumor viability, ATP luminescence, 72 h; stronger effect = lower value; 6% of 85,000 active; viability, % at 10 µM;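 active = viability at or below 40%; inactive = viability above 40%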;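 note: multidrug resistant small cell line overexpressing MRP-1 efflux transporter; 100% = mean luminescence of untreated control wells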
Starred values were filed as active, the others as inactive; . = not tested or not shown.

SMILES | Fibroblast inh | HCT116 bCat-KO | PTEN del growth | HUVEC prolif 384 | H69AR growth 86K
O=C(NCc1cccnc1)/C(=C/c1ccc(-c2cccc(Cl)c2)o1)S(=O)(=O)c1ccccc1 | . | 1.8* | 1.6* | . | .
O=C(CSCc1ccccc1)Nc1ccc(Cl)cn1 | 97.6 | 95.8 | 97.2 | 85.2 | 91.5
c1ccc(-n2cnc3cc(NCc4cccs4)ccc32)cc1 | 60.8 | 13.1 | 16.1 | 72.6 | 23.3*
CC/S(C)=N/S(=O)(=O)c1ccc(C)cc1 (stereo unspecified) | . | 90.2 | 96.6 | . | .
COC(=O)C1=CN(CC2CCCO2)C=C(C(=O)OC)C1c1ccccc1C(F)(F)F (stereo unspecified) | 100.6 | 90.2 | 94.7 | 111.1 | 36.6*
COc1cccc(/C=C/C(=O)c2c(O)cc(C)oc2=O)c1O | 68.6 | 53.6 | 62.4 | 60.5 | 4.0*
CCn1cc(C(=O)NCc2ccc3c(c2)OCO3)c(=O)c2ccc(C)nc21 | 109.3 | . | . | 91.1 | 93.1
CC(C)Oc1ccccc1C1CC(=O)Nc2c1c(=O)n(C)c(=O)n2C (stereo unspecified) | 96.4 | 93.6 | 107.9 | 111.4 | 95.6
CS(=O)(=O)NN1C(=O)c2ccccc2NC1c1c[nH]c2ccccc12 (stereo unspecified) | . | 85.3 | 93.1 | . | .
Cc1cc(C(=O)OCC(=O)NCc2ccco2)c(C)n1-c1ccc(F)cc1 | 60.8 | 14.3 | 18.8 | 45.1 | 20.7*
CC1CC(C)(C)Nc2ccc(OC(=O)c3ccco3)cc21 (stereo unspecified) | 1.7* | 0.8* | 0.7* | 5.7* | 1.1*
CCOC(=O)C(C)Oc1cccc2c(=O)n(CC(=O)NCc3ccc4c(c3)OCO4)ccc12 (stereo unspecified) | 59.9 | 7.7 | 6.9 | 50.5 | 30.5*
COCCNC(=S)N1CCc2cc(OC)c(OC)cc2C1COc1ccc(C(C)C)cc1 (stereo unspecified) | . | 73.9 | 67.3 | . | .
N#Cc1cc2ccccc2nc1SCC(=O)Nc1ccc(S(=O)(=O)N2CCCC2)cc1 | 87.7 | 61.5 | 67.8 | 76.2 | 52.6
O=C(NC(NCc1cccnc1)C(Cl)(Cl)Cl)c1cccc2ccccc12 (stereo unspecified) | . | 65.0 | 65.7 | . | .
Cn1c(=O)c2c(nc(Oc3ccc4c(c3)OCO4)n2Cc2ccc(Br)cc2)n(C)c1=O | 30.4* | . | . | 22.3* | 17.5*
CCc1ccc(C2C(C#N)=C(N)C(C#N)(C#N)C3=CCC(C(C)(C)C)CC32)cc1 (stereo unspecified) | 64.2 | 56.5 | 57.6 | 2.3* | 78.6
COc1cc(/C=c2\sc3n(c2=O)CCCN=3)ccc1O | 106.0 | 51.5 | 72.7 | 84.4 | 52.8
O=C(NCc1cccnc1)/C(=C/c1ccc(-c2cccc(C(F)(F)F)c2)o1)NC(=O)c1ccccc1 | . | 40.8 | 32.3 | . | .
COc1cccc(Nc2nc(NCC3CCCO3)c3ccccc3n2)c1 (stereo unspecified) | 22.7* | 1.3* | 1.2* | 35.5 | 64.2
CC(=O)Nc1ccc(N2C(C(C)=O)=NN(c3ccc(Cl)cc3)C2c2sccc2C)cc1 (stereo unspecified) | 93.8 | 84.8 | 90.4 | 53.8 | 37.6*
COc1ccc2c(c1)[nH]c1c(N3CCN(Cc4ccc5c(c4)OCO5)CC3)ncnc12 | . | 8.1 | 10.3 | . | .
CCN(CC)c1ccc2cc(-c3nc4ccccc4n3C)c(=O)oc2c1 | 50.7 | 14.7 | 14.9 | 20.8* | 20.3*
CCN(CC)c1ccc2cc(-c3nnc(-c4ccccc4)o3)c(=O)oc2c1 | 72.3 | 21.8 | 14.6 | 57.1 | 21.9*
O=C(Cn1cc([N+](=O)[O-])cn1)NCc1cc2ccccc2[nH]1 | . | 95.5 | 87.0 | . | .
SMILES | Fibroblast inh | HCT116 bCat-KO | PTEN del growth | HUVEC prolif 384 | H69AR growth 86K
CCNC(=S)N/N=C(\C)c1ccc(N2CCOCC2)cc1 | . | 101.7 | 95.3 | . | .
COc1ccc(CCNC(=O)c2cnn(-c3ccc(C)c(C)c3)c2NC(=O)c2ccco2)cc1OC | 107.2 | 91.7 | 98.8 | 95.2 | 77.6
Cc1ccc(C)c(N2CCN(c3cnn(-c4nc5ccccc5s4)c(=O)c3Cl)CC2)c1 | . | 56.5 | 50.2 | . | .
COc1ccc(Nc2nc(N3CCCC3)c3ccccc3n2)cc1 | 19.9* | 1.7* | 1.9* | 7.7* | 35.9*
O=C1CN(c2ccc(Cl)cc2)C2(CCCCC2)S1 | . | 88.9 | 92.3 | . | .
COC(=O)c1sc(N2C(=O)c3oc4ccccc4c(=O)c3C2c2cccs2)nc1C (stereo unspecified) | . | 65.3 | 46.8 | . | .
CCOc1ccc(NC(=O)Cn2nnc(-c3ccccc3NC(=O)CC)n2)cc1 | 89.3 | 87.5 | 85.4 | 94.0 | 80.5
CCOc1cc(/C=N/NC(=O)c2ccncc2)cc(Cl)c1OS(C)(=O)=O | . | 66.2 | 90.7 | . | .
CC1(C)CC(=O)C2=C(C1)OC1=C(C(=O)CC(C)(C)C1)C2c1ccc(O)cc1O | 16.7* | 2.1* | 1.8* | 25.3* | 2.2*
N#CC1=C(N)C(C#N)(C#N)C(c2ccncc2)C2CN(C(=O)OCc3ccccc3)CC=C12 (stereo unspecified) | 80.2 | 81.2 | 82.1 | 66.6 | 7.7*
O=C(Cn1nnc(-c2ccccc2NC(=O)c2ccco2)n1)Nc1ccccc1 | 77.9 | 58.0 | 74.3 | 45.8 | 22.9*
OC1CCN(c2c3c(nc4cc(-c5cccc(F)c5)nn24)CCCC3)CC1 | 97.6 | 73.9 | 61.1 | 74.0 | 95.2
COc1ccc([N+](=O)[O-])cc1NC(=O)c1cn(-c2ccc(C)c(C)c2)c(=O)c2ccccc12 | . | 50.8 | 62.2 | . | .
O=C(c1ccccn1)N1N=C2/C(=C/c3ccc(F)cc3)CCCC2C1c1ccc(F)cc1 (stereo unspecified) | . | 70.4 | 64.1 | . | .
COc1ccc(C2=Nn3c(nnc3-c3ccco3)SC2)cc1 | 78.3 | 73.1 | 59.0 | 65.8 | 20.0*
Cc1cc(NC(=O)CSc2nc(C(C)C)nc3sc4c(c23)CCCC4)no1 | 18.1* | 66.1 | 70.6 | 60.4 | 5.6*
CCOc1cc(/C=N/NC(=O)CSc2nnc(C)s2)ccc1OCc1ccccc1Cl | . | 54.9 | 44.1 | . | .
Cc1c(NC2=C(Cl)C(=O)N(c3ccccc3Cl)C2=O)c(=O)n(-c2ccccc2)n1C | . | 91.1 | 90.5 | . | .
CCn1c2ccccc2c2cc(NC(C)=O)ccc21 | 105.8 | 92.9 | 89.6 | 81.0 | 99.9
CCCCCCc1cc2cc(C(=O)Nc3cccc(OC)c3)c(=O)oc2cc1O | . | 5.3* | 4.9 | . | .
Cc1oc(-c2ccccc2F)nc1CN1CCC(C(=O)NCCC2=CCCCC2)CC1 | 90.0 | 10.4 | 18.6 | 19.7* | 80.7
Cc1cccc(N2CCN(C(=O)c3cc4n(n3)C(C(F)(F)F)CC(c3ccco3)N4)CC2)c1C (stereo unspecified) | . | 2.2* | 3.5* | . | .
CCOC(=O)c1sc2nc(C(C)C)c3c(c2c1N)CC(C)(C)OC3 | 47.6* | 19.0 | 16.9 | 64.1 | 50.5
O=C(C1CCC(CNS(=O)(=O)c2cccc3nsnc23)CC1)N1CC=C(c2ccccc2)CC1 (stereo unspecified) | 104.7 | 62.1 | 71.5 | 79.8 | 39.3*
CCC(C)(C)n1nnnc1C(c1cc2cc(C)cc(C)c2[nH]c1=O)N1CCN(Cc2ccc3c(c2)OCO3)CC1 (stereo unspecified) | 24.9* | 71.3 | 66.8 | 93.4 | 8.6*
CCOC(=O)Nc1ccc2c(c1)N(C(=O)CCN1CCOCC1)c1ccccc1S2=O (stereo unspecified) | 73.5 | 8.6 | 15.6 | 72.9 | 1.9*
O=C(CSc1cccc[n+]1[O-])c1cc2ccccc2o1 | 93.5 | 4.7* | 2.7* | 109.0 | 53.6
NC1=NC2(CCCCC2)N=C(Nc2ccc(Br)cc2)N1 | . | 22.0 | 18.2 | . | .
CC1CC1c1ccc(/C=C(\C#N)C(=O)Nc2cccc(Cl)c2Cl)o1 (stereo unspecified) | . | 98.2 | 106.8 | . | .
Cc1csc(NC(=O)c2c(O)c3cccc4c3n(c2=O)CCC4)n1 | 95.7 | . | . | 128.1 | 36.3*
